Experimental data collected from several papers.
Compare with care: the assays were run in different laboratories.
Target: Dual specificity tyrosine-phosphorylation-regulated kinase 1B (DYRK1B, Homo sapiens, UniProt Q9Y463)

CS(=O)(=O)Nc1cccc(-c2csc(NC(=O)CSc3nc4nccnc4c(=O)n3CCc3ccccc3)n2)c1
inhibition (enzyme activity, inhibitor; 10 µM): 0%

O=C(O)c1ccc2c(c1)nc(Nc1cccc(F)c1)c1ncncc12
remaining activity (enzyme activity, inhibitor, radiometric; 1 µM): 30%

C[C@@H](c1cccc(C#N)c1)n1cc(Cl)cc(C(N)=O)c1=N
remaining binding (cell-free assay, competition with immobilised ligand; 1 µM): 37%

COc1cc2ncnc(Nc3ccc(Oc4ccccc4)c(C)c3C)c2cc1OC
inhibition (enzyme activity, inhibitor; 1 µM): 1%

O=C(O)c1ccc2c(c1)nc(NCCc1cccc(Cl)c1)c1ncncc12
remaining activity (enzyme activity, inhibitor, radiometric; 1 µM): 114%

Cn1cnc(Br)c1C1=CN(c2ncnc3[nH]cnc23)CCS1
inhibition (enzyme activity, inhibitor, radiometric; 2 µM): 100%

Cc1sc(C(=O)NC2COC2)cc1-n1cc(NC(=O)Nc2c(F)cccc2Cl)cn1
remaining activity (enzyme activity, inhibitor; 10 µM): 105%

O=C1NC(c2ccccn2)Sc2ccccc21 (stereo not drawn)
remaining binding (cell-free assay, competition with immobilised ligand; 1 µM): 100%

O=C(O)c1ccc2c(c1)nc(NCc1ccccc1)c1ccncc12
remaining activity (enzyme activity, inhibitor, radiometric; 1 µM): 112%

Cn1cncc1C1=CN(c2ncnc3[nH]cnc23)CCS1
inhibition (enzyme activity, inhibitor, radiometric; 50 nM): 22.7%

Cc1ccc(NC(=O)c2ccc(C)c(C(F)(F)F)c2)cc1C#Cc1nn(C2CCC(O)CC2)c2ncnc(N)c12 (stereo not drawn)
remaining signal (cell-free assay; 10 µM): 92%

O=C(NCCCC1CCCCC1)c1ccc(CNC(=O)c2cnn(-c3ccccc3)c2C(F)(F)F)cc1
remaining binding (cell-free assay, competition with immobilised ligand; 0.1 µM): 100%

COc1cccc(CCNc2nc3cc(C(=O)O)ccc3c3cncnc23)c1
remaining activity (enzyme activity, inhibitor, radiometric; 1 µM): 112%

Cc1c(C(=O)O)cc(-c2ccc(C3CCNCC3)cc2)c2ccc(-c3ccc(C(F)(F)F)cc3)cc12
remaining binding (cell-free assay, competition with immobilised ligand; 1 µM): 74%

O=C(O)c1ccc2c(c1)nc(NCCc1cccc(F)c1)c1ncncc12
remaining activity (enzyme activity, inhibitor, radiometric; 1 µM): 117%
